The source of these data is article PMC8092417 (Anti-cancer drugs, 2020).

Assay [1] relates to TU-BcX-4IC explants. As to the kind of experiment: Western blot of treated PDX tumor explants. The note with it: 24 hours. In kind it is cell-based, human. For orientation: A western blot detects proteins with antibodies after separation by electrophoresis.
For assay [2], the system named is TU-BcX-4IC M2 spheres. The assay can be described thus: Mammosphere formation and area quantification. In kind it is cell-based, human. The note with it: 7 days treatment. The method, boiled down: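 Cells were plated at 1,000/well in low-attachment plates in serum-free F12/DMEM with B-27 and left 24 h to form spheres. Spheres were then exposed to test compound or DMSO for one week, re-dosed every three days. Spheres were imaged at 40X or 100X, and length and width were measured to calculate area, which was compared with DMSO controls.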

For assay [3], the system named is MDA-MB-231 cells. The assay can be described thus: Ki-67 immunofluorescence staining for proliferation. The note with it: MDA-MB-231, 1 μM, 72 hours. In kind it is cell-based, human.
Assay [4] deals with MINK (Homo sapiens, UniProt Q8N4C8). The assay can be described thus: Kinase inhibition assay. In kind it is biochemical. Conditions: 1 μM.
The test system of assay [5] is MDA-MB-231 M2 spheres. The assay can be described thus: Mammosphere formation and area quantification. Conditions: MDA-MB-231, 7 days treatment. In kind it is cell-based, human. The method, boiled down: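 MDA-MB-231 cells were seeded at 1,000/well in low-attachment wells in serum-free F12/DMEM plus B-27 and allowed 24 h to form spheres. Spheres were then treated with test compound or DMSO for one week, re-dosed every three days. Imaging was at 40X or 100X. Sphere length and width were measured, area was calculated, and values were compared with DMSO controls.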

Assay [6] has as its system TU-BcX-49S cells. As to the kind of experiment: qRT-PCR of epithelial and mesenchymal genes. In kind it is cell-based, human. For orientation: Real-time PCR tracks product formation cycle by cycle.
Assay [7] deals with MST2 (Homo sapiens, UniProt Q13188). As to the kind of experiment: Kinase inhibition assay. In kind it is biochemical. The note with it: 1 μM.
Assay [8] has as its target T1, NEK2 (Homo sapiens, UniProt P51955).
T1 sequence (P51955 1-445): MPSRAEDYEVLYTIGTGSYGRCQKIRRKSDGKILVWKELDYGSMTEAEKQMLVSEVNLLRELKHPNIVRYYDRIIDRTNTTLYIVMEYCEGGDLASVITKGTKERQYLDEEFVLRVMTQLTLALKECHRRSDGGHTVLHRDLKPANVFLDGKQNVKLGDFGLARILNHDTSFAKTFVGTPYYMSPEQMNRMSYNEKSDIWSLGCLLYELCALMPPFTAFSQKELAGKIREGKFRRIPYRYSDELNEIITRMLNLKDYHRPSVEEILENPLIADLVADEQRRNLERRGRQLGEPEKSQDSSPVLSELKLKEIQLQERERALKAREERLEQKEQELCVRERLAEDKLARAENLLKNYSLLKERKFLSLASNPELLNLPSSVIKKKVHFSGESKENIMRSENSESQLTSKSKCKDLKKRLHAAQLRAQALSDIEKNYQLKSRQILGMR
The assay can be described thus: Kinase inhibition assay. In kind it is biochemical. Conditions: 1 μM.

For assay [9], the target named is HIPK4 (Homo sapiens, UniProt Q8NE63). The assay can be described thus: Kinase inhibition assay. In kind it is biochemical. Conditions: 1 μM.
Assay [10] has as its system TU-BcX-4IC cells. As to the kind of experiment: Crystal violet staining, cells remaining / viability dose-response. In kind it is cell-based, human. The note with it: 1 μM, 72 hours.
Assay [11] deals with TU-BcX-4IC cells. The assay can be described thus: qRT-PCR of epithelial and mesenchymal genes. In kind it is cell-based, human. Conditions: 1 μM, 72 hours. The essentials:
(§1)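 Cells were treated 72 h with test compound (1 μM) or DMSO. Total RNA was column-isolated and checked for quantity and quality by absorbance (260, 280 nm). Then 2 μg total RNA was reverse-transcribed and gene expression measured by qRT-PCR.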

The test system of assay [12] is TU-BcX-4IC cells. As to the kind of experiment: Transwell migration assay. The note with it: pretreated 1 μM 72 hours, 24 hours migration. In kind it is cell-based, human. The essentials: (§2)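 Cells were pretreated 72 h with test compound (1 μM) or DMSO, and viable cells were then seeded into transwell chambers for 24 h. Non-migrated cells were removed. Migrated cells were fixed, crystal violet-stained, imaged by brightfield and counted. Counts were normalized to DMSO per cell line; triplicate experiments.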

Assay [13] concerns the target LOK (Homo sapiens, UniProt O94804). The assay can be described thus: Kinase inhibition assay. In kind it is biochemical. Conditions: 1 μM.
Assay [14] relates to MDA-MB-231 cells. The assay can be described thus: qRT-PCR of epithelial and mesenchymal genes. In kind it is cell-based, human. Conditions: MDA-MB-231, 1 μM, 72 hours. The method, boiled down:
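MDA-MB-231 cells in 5% charcoal-stripped DMEM were pre-exposed for 72 h to test compound (1 μM) or DMSO. RNA was then isolated and gene expression measured by quantitative real-time PCR.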

For assay [15], the system named is BT-549 cells. The assay can be described thus: Crystal violet staining, cells remaining / viability dose-response. In kind it is cell-based, human. The method, boiled down:
(§3)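 Cells were plated at 5,000/well in 5% charcoal-stripped DMEM for 48 h, then exposed to test compound or DMSO vehicle for 72 h at 37 °C, 5% CO2. They were fixed with glutaraldehyde for 20 min and stained for 20 min with 0.1% crystal violet in 90% methanol. After overnight drying, cells were lysed in 33% acetic acid and read at 620 nm. Signal was normalized to DMSO and plotted as dose-response.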

The test system of assay [16] is BT-549 cells. The assay can be described thus: qRT-PCR of epithelial and mesenchymal genes. In kind it is cell-based, human. Conditions: BT-549, 1 μM, 72 hours. The essentials:
as §1

Assay [17] deals with BT549 cells. The assay can be described thus: Transwell migration assay. The note with it: BT549, pretreated 1 μM 72 hours, 24 hours migration. In kind it is cell-based, human. The method, boiled down: as §2
The subject of assay [18] is MDA-MB-231 cells. As to the kind of experiment: Crystal violet staining, cells remaining / viability dose-response. In kind it is cell-based, human. The method, boiled down:
as §3

Chain of HIPK4 (Q8NE63 whole entry): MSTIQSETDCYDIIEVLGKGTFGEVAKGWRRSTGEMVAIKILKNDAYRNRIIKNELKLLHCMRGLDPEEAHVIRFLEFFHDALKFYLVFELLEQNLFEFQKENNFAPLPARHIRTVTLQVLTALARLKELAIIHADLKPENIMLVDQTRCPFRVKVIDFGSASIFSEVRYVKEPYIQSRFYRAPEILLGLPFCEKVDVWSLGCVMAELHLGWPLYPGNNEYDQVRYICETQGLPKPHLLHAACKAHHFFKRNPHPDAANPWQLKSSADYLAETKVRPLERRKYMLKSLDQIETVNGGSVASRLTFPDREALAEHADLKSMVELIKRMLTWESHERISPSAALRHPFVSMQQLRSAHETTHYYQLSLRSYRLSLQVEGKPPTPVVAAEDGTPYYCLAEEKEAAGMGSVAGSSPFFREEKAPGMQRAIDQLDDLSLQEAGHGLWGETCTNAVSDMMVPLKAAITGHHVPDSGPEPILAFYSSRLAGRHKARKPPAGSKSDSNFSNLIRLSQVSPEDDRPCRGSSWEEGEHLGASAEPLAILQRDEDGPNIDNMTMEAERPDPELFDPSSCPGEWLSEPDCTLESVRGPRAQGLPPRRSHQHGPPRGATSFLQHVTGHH
Chain of LOK (O94804 whole entry): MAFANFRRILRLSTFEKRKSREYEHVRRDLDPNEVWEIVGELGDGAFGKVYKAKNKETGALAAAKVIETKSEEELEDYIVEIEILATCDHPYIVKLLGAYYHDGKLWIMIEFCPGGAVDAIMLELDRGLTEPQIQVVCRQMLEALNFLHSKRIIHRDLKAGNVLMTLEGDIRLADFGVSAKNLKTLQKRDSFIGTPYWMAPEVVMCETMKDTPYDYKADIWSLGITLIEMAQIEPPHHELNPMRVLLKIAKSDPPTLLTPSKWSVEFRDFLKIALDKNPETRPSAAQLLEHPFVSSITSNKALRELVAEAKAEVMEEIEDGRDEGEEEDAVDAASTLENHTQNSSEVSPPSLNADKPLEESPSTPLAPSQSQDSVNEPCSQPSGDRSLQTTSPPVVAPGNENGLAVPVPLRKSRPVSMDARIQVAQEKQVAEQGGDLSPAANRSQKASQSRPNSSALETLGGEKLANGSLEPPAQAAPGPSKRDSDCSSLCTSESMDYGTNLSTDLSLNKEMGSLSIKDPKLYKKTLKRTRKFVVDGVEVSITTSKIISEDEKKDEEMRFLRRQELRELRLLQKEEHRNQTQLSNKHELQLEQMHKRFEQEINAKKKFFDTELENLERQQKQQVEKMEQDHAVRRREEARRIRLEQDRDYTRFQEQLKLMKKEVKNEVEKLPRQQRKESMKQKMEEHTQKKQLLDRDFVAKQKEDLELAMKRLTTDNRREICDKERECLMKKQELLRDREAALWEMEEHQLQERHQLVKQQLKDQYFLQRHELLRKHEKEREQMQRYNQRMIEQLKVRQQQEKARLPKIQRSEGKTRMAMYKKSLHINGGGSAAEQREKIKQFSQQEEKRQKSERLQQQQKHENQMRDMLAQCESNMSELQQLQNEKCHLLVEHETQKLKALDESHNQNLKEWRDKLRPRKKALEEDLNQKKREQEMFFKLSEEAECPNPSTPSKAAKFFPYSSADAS
Chain of MST2 (Q13188 whole entry): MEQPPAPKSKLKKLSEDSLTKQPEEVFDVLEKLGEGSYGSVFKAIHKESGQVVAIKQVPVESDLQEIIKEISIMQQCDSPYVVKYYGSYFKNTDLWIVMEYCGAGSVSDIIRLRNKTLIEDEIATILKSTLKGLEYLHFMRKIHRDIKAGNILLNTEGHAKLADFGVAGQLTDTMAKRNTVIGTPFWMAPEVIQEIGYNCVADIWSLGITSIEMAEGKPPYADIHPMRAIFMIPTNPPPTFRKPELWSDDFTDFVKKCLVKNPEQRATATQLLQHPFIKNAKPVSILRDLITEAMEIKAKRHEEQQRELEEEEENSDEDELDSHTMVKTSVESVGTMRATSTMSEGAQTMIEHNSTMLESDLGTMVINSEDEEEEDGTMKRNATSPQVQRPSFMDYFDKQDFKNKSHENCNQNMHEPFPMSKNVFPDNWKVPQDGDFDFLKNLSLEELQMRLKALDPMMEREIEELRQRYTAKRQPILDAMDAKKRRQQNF
Chain of MINK (Q8N4C8 whole entry): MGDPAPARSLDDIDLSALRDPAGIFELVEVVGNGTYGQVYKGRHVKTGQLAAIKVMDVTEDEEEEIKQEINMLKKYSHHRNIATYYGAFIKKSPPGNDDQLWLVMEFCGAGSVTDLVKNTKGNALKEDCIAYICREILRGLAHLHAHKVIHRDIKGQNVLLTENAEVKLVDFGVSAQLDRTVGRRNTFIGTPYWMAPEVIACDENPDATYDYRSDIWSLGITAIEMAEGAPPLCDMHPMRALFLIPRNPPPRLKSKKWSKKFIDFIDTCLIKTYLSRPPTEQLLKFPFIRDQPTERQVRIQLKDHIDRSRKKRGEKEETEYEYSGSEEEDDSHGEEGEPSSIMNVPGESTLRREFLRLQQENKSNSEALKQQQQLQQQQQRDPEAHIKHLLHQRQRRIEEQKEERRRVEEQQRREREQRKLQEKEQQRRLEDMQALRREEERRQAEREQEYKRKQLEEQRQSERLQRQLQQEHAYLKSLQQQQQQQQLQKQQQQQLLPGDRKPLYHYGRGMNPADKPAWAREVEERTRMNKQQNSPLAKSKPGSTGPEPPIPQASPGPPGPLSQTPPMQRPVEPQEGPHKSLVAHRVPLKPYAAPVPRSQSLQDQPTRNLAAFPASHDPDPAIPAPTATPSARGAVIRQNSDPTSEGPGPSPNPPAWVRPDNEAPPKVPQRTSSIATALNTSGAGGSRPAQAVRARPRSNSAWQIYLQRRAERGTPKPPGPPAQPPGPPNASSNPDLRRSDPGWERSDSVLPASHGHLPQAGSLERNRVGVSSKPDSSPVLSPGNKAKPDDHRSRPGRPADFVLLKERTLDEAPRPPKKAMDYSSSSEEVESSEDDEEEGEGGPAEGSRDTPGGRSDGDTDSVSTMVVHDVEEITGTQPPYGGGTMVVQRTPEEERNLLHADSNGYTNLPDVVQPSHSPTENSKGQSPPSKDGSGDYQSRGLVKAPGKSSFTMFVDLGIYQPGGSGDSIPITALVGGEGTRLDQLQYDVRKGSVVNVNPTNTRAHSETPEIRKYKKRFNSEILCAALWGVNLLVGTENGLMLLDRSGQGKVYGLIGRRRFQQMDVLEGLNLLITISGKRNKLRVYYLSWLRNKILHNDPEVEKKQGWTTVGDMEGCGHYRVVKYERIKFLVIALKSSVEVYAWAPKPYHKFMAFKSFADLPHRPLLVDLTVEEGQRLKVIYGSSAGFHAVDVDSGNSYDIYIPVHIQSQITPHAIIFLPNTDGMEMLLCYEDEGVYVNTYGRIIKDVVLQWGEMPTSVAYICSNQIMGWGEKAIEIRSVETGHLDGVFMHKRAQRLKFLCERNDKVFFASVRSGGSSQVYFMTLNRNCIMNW

Consider `COc1cc2ncn(-c3cc(OCc4sccc4Cl)c(C(N)=O)s3)c2cc1OC` [GSK448459A], for which the MMP9 protein expression result in assay [1] is “did not suppress MMP9 and ZEB1 protein expressions”. Besides, in assay [1], the ZEB1 protein expression entry was “did not suppress MMP9 and ZEB1 protein expressions”. In addition, the “Mammosphere formation (sphere area)” value in assay [2] is on record as “significantly suppressed mammosphere formation”. Also, the “Ki-67 positive cells (cell proliferation)” value in assay [3] is recorded as “decreased Ki-67 positive cells”. Further, the “Binding activity against MINK” value in assay [4] is given as “significant binding activity”. In addition, the Sphere area entry in [5] is given as “significantly increased sphere area”. For the same molecule, the “cFOS mRNA expression” value in assay [6] is reported as “Neither GSK346294A nor GSK448459A suppressed cFOS mRNA expression”; in assay [11] it was “suppressive effects in all three TNBC cell lines, although not significantly”; in assay [14], “suppressive effects in all three TNBC cell lines, although not significantly”; in assay [16] it was “suppressive effects in all three TNBC cell lines, although not significantly”. Besides, the “Binding activity against MST2” value in [7] was “significant binding activity”. Moreover, in assay [8], the “Binding activity against NEK2” value was “significant binding activity”. Also, the “Binding activity to NEK2” value in assay [8] was found to be 97.1%. Also, in [9], the “Binding activity against HIPK4” value is on record as “significant binding activity”. For the same molecule, the “Number of cells remaining compared to DMSO controls” value in assay [10] was “increased number of cells remaining”; in assay [15] (BT-549, 1 μM, 72 hours), “increased number of cells remaining”; in assay [18] (MDA-MB-231, 1 μM, 72 hours) it was “increased number of cells remaining”. The “MMP9 mRNA expression” value in assay [11] is reported as “Neither GSK346294A nor GSK448459A affected MMP9 expression”; in assay [14] it was “significantly downregulated MMP9 expression”; in [16] it was “Neither GSK346294A nor GSK448459A affected MMP9 expression”. Besides, the figures for the “ZEB1 mRNA expression” value in assay [11] and in assay [14] were “suppressed ZEB1 expression in TU-BcX-4IC cells albeit not significantly” and “significantly increased ZEB1 expression”, respectively. For the same molecule, the Transwell cell migration result in assay [12] and in assay [17] was “most suppressive effects on cell migration” in each case. For the same molecule, in assay [13], the “Binding activity to LOK” value stood at 99.1%. Moreover, the “SNAI1 mRNA expression” value in assay [14] was “significantly decreased SNAI1 expression”; in assay [16], “increased SNAI1 expression in BT-549 cells significantly”. In addition, the IC50 stood at 7.5 µM in [15] (Homo sapiens, BT-549, 72 h, read-out: IC-50, number of cells remaining) and 50 µM in assay [18] (Homo sapiens, MDA-MB-231, 72 h, read-out: IC-50, number of cells remaining). In addition, the “CDH1 mRNA expression” value in assay [16] is “significantly reduced CDH1 mRNA expression”.
As to `CC[C@@H]1C(=O)N(C)c2cnc(Nc3ccc(C(=O)NC4CCN(C)CC4)cc3OC)nc2N1C1CCCC1` [BI2536], the “Ki-67 positive cells (cell proliferation)” value in assay [3] is reported as “significantly reduced the number of Ki-67 positive cells”.
`CC[C@@H]1C(=O)N(C)c2cnc(Nc3ccc(C(=O)N[C@H]4CC[C@H](N5CCN(CC6CC6)CC5)CC4)cc3OC)nc2N1C(C)C` [BI6727]: in assay [1], the MMP9 protein expression result was “suppressed the mesenchymal markers ZEB1 and MMP9 expression”; the ZEB1 protein expression entry was “suppressed the mesenchymal markers ZEB1 and MMP9 expression”.
